Assay results taken from ChEMBL document CHEMBL4689842, “EUbOPEN Chemogenomics Library wave 1” (2021).

Columns and labels:
Fibroblast = assay: Incucyte cell viability with human fibroblast; assay type: toxicity, cell-based; details: 10 µM, compound concentration 10 uM; note: filed as whole numbers so only -1 and 0 and 1 occur
U2OS = assay: Multiplex assay against U2OS; assay type: toxicity, cell-based; details: human
How it was run: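 Hoechst33342, BioTracker Green Microtubule Cytoskeleton Dye, MitoTracker Red and Annexin V Alexa Fluor 680 were added to live cells at seeding, and imaging on a CQ1 microscope at 37°C and 5% CO2 followed compound addition. Gating by CellPathfinder machine learning separated cells into Hoechst high-intensity objects or normal cells, then normal cells into healthy, pyknosed or fragmented nuclei, then pyknosed cells into mitotic or apoptotic. Per cents of healthy-nucleus cells are reported for the tubulin, mitochondrial-mass and membrane-permeability phenotypes.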

[1] = 12 h, 1 µM, compound concentration 1 uM, replicate 1
[2] = 12 h, 1 µM, compound concentration 1 uM, replicate 2
[3] = 12 h, 10 µM, compound concentration 10 uM, replicate 1
[4] = 12 h, 10 µM, compound concentration 10 uM, replicate 2
[5] = 24 h, 1 µM, compound concentration 1 uM, replicate 1
[6] = 24 h, 1 µM, compound concentration 1 uM, replicate 2
[7] = 24 h, 10 µM, compound concentration 10 uM, replicate 1
[8] = 24 h, 10 µM, compound concentration 10 uM, replicate 2
[9] = 48 h, 1 µM, compound concentration 1 uM, replicate 1
[10] = 48 h, 1 µM, compound concentration 1 uM, replicate 2
[11] = 48 h, 10 µM, compound concentration 10 uM, replicate 1
[12] = 48 h, 10 µM, compound concentration 10 uM, replicate 2

Which results are given for `N#CCNC(=O)c1ccc(-c2ccnc(Nc3ccc(N4CCOCC4)cc3)n2)cc1` [MOMELOTINIB]?
Growth Rate (Fibroblast; 0 h, replicate number 2, timepoint 0 hours): 0; Growth Rate (Fibroblast; 24 h, replicate number 1, timepoint 24 hours): 1; Population Apoptotic (%) (U2OS; [1]): 70%; Population Fragmented Nuclei (%) (U2OS; [1]): 12%; Population Healthy Nuclei (%) (U2OS; [1]): 77%; Population Hoechst High Intensity Objects (%) (U2OS; [1]): 5%; Population Membrane Permeable-Phenotype (%) (U2OS; [1]): 9%; Population Mitochondria Different-Phenotype (%) (U2OS; [1]): 6%; Population Mitotic Cells (%) (U2OS; [1]): 29%; Population Normal (%) (U2OS; [1]): 94%; Population Pyknosed Nuclei (%) (U2OS; [1]): 10%; Population Tubulin-Different-Phenotype (%) (U2OS; [1]): 18%; Total Cell Count (U2OS; [1]): 3583; Population Apoptotic (%) (U2OS; [2]): 60%; Population Fragmented Nuclei (%) (U2OS; [2]): 1%; Population Healthy Nuclei (%) (U2OS; [2]): 88%; Population Hoechst High Intensity Objects (%) (U2OS; [2]): 8%; Population Membrane Permeable-Phenotype (%) (U2OS; [2]): 2%; Population Mitochondria Different-Phenotype (%) (U2OS; [2]): 13%; Population Mitotic Cells (%) (U2OS; [2]): 40%; Population Normal (%) (U2OS; [2]): 91%; Population Pyknosed Nuclei (%) (U2OS; [2]): 9%; Population Tubulin-Different-Phenotype (%) (U2OS; [2]): 11%; Total Cell Count (U2OS; [2]): 3119; Population Apoptotic (%) (U2OS; [3]): 44%; Population Fragmented Nuclei (%) (U2OS; [3]): 18%; Population Healthy Nuclei (%) (U2OS; [3]): 57%; Population Hoechst High Intensity Objects (%) (U2OS; [3]): 6%; Population Membrane Permeable-Phenotype (%) (U2OS; [3]): 10%; Population Mitochondria Different-Phenotype (%) (U2OS; [3]): 20%; Population Mitotic Cells (%) (U2OS; [3]): 55%; Population Normal (%) (U2OS; [3]): 93%; Population Pyknosed Nuclei (%) (U2OS; [3]): 23%; Population Tubulin-Different-Phenotype (%) (U2OS; [3]): 20%; Total Cell Count (U2OS; [3]): 180; Population Apoptotic (%) (U2OS; [4]): 13%; Population Fragmented Nuclei (%) (U2OS; [4]): 27%; Population Healthy Nuclei (%) (U2OS; [4]): 47%; Population Hoechst High Intensity Objects (%) (U2OS; [4]): 10%; Population Membrane Permeable-Phenotype (%) (U2OS; [4]): 0%; Population Mitochondria Different-Phenotype (%) (U2OS; [4]): 6%; Population Mitotic Cells (%) (U2OS; [4]): 86%; Population Normal (%) (U2OS; [4]): 89%; Population Pyknosed Nuclei (%) (U2OS; [4]): 24%; Population Tubulin-Different-Phenotype (%) (U2OS; [4]): 6%; Total Cell Count (U2OS; [4]): 56; Population Apoptotic (%) (U2OS; [5]): 42%; Population Fragmented Nuclei (%) (U2OS; [5]): 14%; Population Healthy Nuclei (%) (U2OS; [5]): 78%; Population Hoechst High Intensity Objects (%) (U2OS; [5]): 3%; Population Membrane Permeable-Phenotype (%) (U2OS; [5]): 10%; Population Mitochondria Different-Phenotype (%) (U2OS; [5]): 9%; Population Mitotic Cells (%) (U2OS; [5]): 57%; Population Normal (%) (U2OS; [5]): 96%; Population Pyknosed Nuclei (%) (U2OS; [5]): 7%; Population Tubulin-Different-Phenotype (%) (U2OS; [5]): 17%; Total Cell Count (U2OS; [5]): 3609; Population Apoptotic (%) (U2OS; [6]): 66%; Population Fragmented Nuclei (%) (U2OS; [6]): 7%; Population Healthy Nuclei (%) (U2OS; [6]): 86%; Population Hoechst High Intensity Objects (%) (U2OS; [6]): 10%; Population Membrane Permeable-Phenotype (%) (U2OS; [6]): 6%; Population Mitochondria Different-Phenotype (%) (U2OS; [6]): 15%; Population Mitotic Cells (%) (U2OS; [6]): 33%; Population Normal (%) (U2OS; [6]): 89%; Population Pyknosed Nuclei (%) (U2OS; [6]): 5%; Population Tubulin-Different-Phenotype (%) (U2OS; [6]): 8%; Total Cell Count (U2OS; [6]): 3108; Population Apoptotic (%) (U2OS; [7]): 61%; Population Fragmented Nuclei (%) (U2OS; [7]): 20%; Population Healthy Nuclei (%) (U2OS; [7]): 46%; Population Hoechst High Intensity Objects (%) (U2OS; [7]): 8%; Population Membrane Permeable-Phenotype (%) (U2OS; [7]): 13%; Population Mitochondria Different-Phenotype (%) (U2OS; [7]): 20%; Population Mitotic Cells (%) (U2OS; [7]): 38%; Population Normal (%) (U2OS; [7]): 91%; Population Pyknosed Nuclei (%) (U2OS; [7]): 33%; Population Tubulin-Different-Phenotype (%) (U2OS; [7]): 20%; Total Cell Count (U2OS; [7]): 194; Population Apoptotic (%) (U2OS; [8]): 45%; Population Fragmented Nuclei (%) (U2OS; [8]): 31%; Population Healthy Nuclei (%) (U2OS; [8]): 52%; Population Hoechst High Intensity Objects (%) (U2OS; [8]): 5%; Population Membrane Permeable-Phenotype (%) (U2OS; [8]): 28%; Population Mitochondria Different-Phenotype (%) (U2OS; [8]): 34%; Population Mitotic Cells (%) (U2OS; [8]): 54%; Population Normal (%) (U2OS; [8]): 94%; Population Pyknosed Nuclei (%) (U2OS; [8]): 16%; Population Tubulin-Different-Phenotype (%) (U2OS; [8]): 14%; Total Cell Count (U2OS; [8]): 59; Population Apoptotic (%) (U2OS; [9]): 27%; Population Fragmented Nuclei (%) (U2OS; [9]): 9%; Population Healthy Nuclei (%) (U2OS; [9]): 82%; Population Hoechst High Intensity Objects (%) (U2OS; [9]): 3%; Population Membrane Permeable-Phenotype (%) (U2OS; [9]): 2%; Population Mitochondria Different-Phenotype (%) (U2OS; [9]): 18%; Population Mitotic Cells (%) (U2OS; [9]): 72%; Population Normal (%) (U2OS; [9]): 96%; Population Pyknosed Nuclei (%) (U2OS; [9]): 7%; Population Tubulin-Different-Phenotype (%) (U2OS; [9]): 19%; Total Cell Count (U2OS; [9]): 3211; Population Apoptotic (%) (U2OS; [10]): 100%; Population Fragmented Nuclei (%) (U2OS; [10]): 7%; Population Healthy Nuclei (%) (U2OS; [10]): 89%; Population Hoechst High Intensity Objects (%) (U2OS; [10]): 2%; Population Membrane Permeable-Phenotype (%) (U2OS; [10]): 8%; Population Mitochondria Different-Phenotype (%) (U2OS; [10]): 17%; Population Mitotic Cells (%) (U2OS; [10]): 0%; Population Normal (%) (U2OS; [10]): 97%; Population Pyknosed Nuclei (%) (U2OS; [10]): 2%; Population Tubulin-Different-Phenotype (%) (U2OS; [10]): 22%; Total Cell Count (U2OS; [10]): 3226; Population Apoptotic (%) (U2OS; [11]): 72%; Population Fragmented Nuclei (%) (U2OS; [11]): 29%; Population Healthy Nuclei (%) (U2OS; [11]): 26%; Population Hoechst High Intensity Objects (%) (U2OS; [11]): 4%; Population Membrane Permeable-Phenotype (%) (U2OS; [11]): 20%; Population Mitochondria Different-Phenotype (%) (U2OS; [11]): 20%; Population Mitotic Cells (%) (U2OS; [11]): 27%; Population Normal (%) (U2OS; [11]): 95%; Population Pyknosed Nuclei (%) (U2OS; [11]): 43%; Population Tubulin-Different-Phenotype (%) (U2OS; [11]): 25%; Total Cell Count (U2OS; [11]): 241; Population Apoptotic (%) (U2OS; [12]): 53%; Population Fragmented Nuclei (%) (U2OS; [12]): 33%; Population Healthy Nuclei (%) (U2OS; [12]): 44%; Population Hoechst High Intensity Objects (%) (U2OS; [12]): 11%; Population Membrane Permeable-Phenotype (%) (U2OS; [12]): 26%; Population Mitochondria Different-Phenotype (%) (U2OS; [12]): 38%; Population Mitotic Cells (%) (U2OS; [12]): 46%; Population Normal (%) (U2OS; [12]): 88%; Population Pyknosed Nuclei (%) (U2OS; [12]): 22%; Population Tubulin-Different-Phenotype (%) (U2OS; [12]): 26%; Total Cell Count (U2OS; [12]): 71
